Test results taken from publication PMC3594138 (Bioorganic & medicinal chemistry letters, 2013).
Like-named read-outs stand apart in the source and are kept apart here.

Tests used:
[1] = tested on: isolated rat heart; settings: uptake-2 blocked pharmacologically; cited from earlier work
[2] = Biodistribution studies in rats; format: in vivo, rat; settings: t = 30 min after intravenous injection, n = 5, mean ± SD
Summary of the method: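 Rats received the fluorine-18 labelled test compound by intravenous injection. Tissue radioactivity was determined 30 min later and expressed as % injected dose/g, with n = 5 each.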

[3] = MicroPET imaging study in rhesus macaque; format: in vivo, rhesus macaque monkey; settings: PET
[4] = rats, t = 30 min, n = 5, mean ± SD; cited from earlier work

Molecule	Major Clearance T1/2 [1] [h]	Neuronal uptake rate Kup [1] [ml/min/g wet]	Tissue concentration, adrenal medulla [4] [% injected dose/g]	Tissue concentration, blood [4] [% injected dose/g]	Tissue concentration, liver [4] [% injected dose/g]	Tissue concentration, lung [4] [% injected dose/g]	Tissue concentration, spleen [4] [% injected dose/g]	further results
N=C(N)NCc1cccc([123I])c1 [[^123I]MIBG, [^123I]-m-iodobenzylguanidine]	3.5 ± 1.8	–	–	–	–	–	–	–
[^11C]-(−)-m-hydroxyephedrine [[^11C]HED]	–	2.7 ± 0.4	–	–	–	–	–	–
N=C(N)NCCc1ccc([18F])c(O)c1 [[^18F]4F-MHPG, [^18F]4-fluoro-m-hydroxyphenethylguanidine]	–	–	–	–	–	–	–	Tissue concentration, adrenal medulla [2]: 0.54 ± 0.08 % injected dose/g; Tissue concentration, blood [2]: 0.07 ± 0.01 % injected dose/g; Tissue concentration, left ventricle [2]: 1.45 ± 0.13 % injected dose/g; Tissue concentration, liver [2]: 1.14 ± 0.16 % injected dose/g; Tissue concentration, lung [2]: 0.43 ± 0.08 % injected dose/g; Tissue concentration, spleen [2]: 0.56 ± 0.10 % injected dose/g; Retention of the tracer in the lungs [3]: essentially no retention; Uptake in the liver relative to cardiac uptake [3]: a little lower than the cardiac uptake; Activity in the vertebrae of the spine (in vivo defluorination) ([3]; sagittal images): little or no activity
N=C(N)NCc1ccc([18F])cc1 [[^18F]PFBG, p-[^18F]fluorobenzylguanidine]	0.53 ± 0.06	–	–	–	–	–	–	–
N=[11C](N)NCCc1ccc(F)c(O)c1 [[^11C]4F-MHPG, [^11C]4-fluoro-m-hydroxyphenethylguanidine]	> 73	0.72	0.56 ± 0.21	0.08 ± 0.01	1.22 ± 0.18	0.56 ± 0.15	0.52 ± 0.10	Tissue concentration, left ventricle [4]: 1.77 ± 0.27 % injected dose/g
NC(N)=NCc1cccc([125I])c1 [[^125I]MIBG]	–	–	1.53 ± 0.08	0.10 ± 0.01	1.19 ± 0.06	2.31 ± 0.19	0.85 ± 0.06	–
